Active and inactive are the calls of the source.

The subject of one series is Mus musculus. The experiment in a line: Anticonvulsant activity in ip dosed mouse assessed as inhibition of maximum electric shock-induced hind limb tonic extension after 0.5 hrs. The class given is functional. The conditions noted are these: Hindlimb, read-out: MED. The method, boiled down:
(§1)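 Male Kunming mice received the compound ip as a suspension in 0.5% methylcellulose at 30, 100 and 300 mg/kg, one to four mice per dose. At 0.5 h and 4.0 h, a 60-Hz, 50-mA current was given through corneal electrodes for 0.25 s. Absence of hindlimb tonic extension counted as protection. The minimal dose protecting half or more of the mice was recorded.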
For `Cc1ccc(C(=O)NN2C(=O)NC3(CC3(C)C)C2=O)cc1` (stereo not drawn), the minimal effective dose was 100 mg/kg.
Take `CC1(C)CC12NC(=O)N(NC(=O)c1ccccc1F)C2=O` (stereo not drawn): the minimal effective dose was 100 mg/kg.
As for `CC1(C)CC12NC(=O)N(NC(=O)c1ccc(Br)cc1)C2=O` (stereo not drawn), the minimal effective dose is 300 mg/kg.
Same read-out and setting: the result for `COc1cc(C(=O)NN2C(=O)NC3(CC3(C)C)C2=O)cc(OC)c1OC` (stereo not drawn) reads 300 mg/kg; that for `CC1(C)CC12NC(=O)N(NC(=O)c1ccccc1Cl)C2=O` (stereo not drawn), 300 mg/kg; that for `CC1(C)CC12NC(=O)N(NC(=O)c1ccccc1)C2=O` (stereo not drawn), 300 mg/kg.
For the compound `CN(C)c1ccc(C(=O)NN2C(=O)NC3(CC3(C)C)C2=O)cc1` (stereo not drawn), the minimal effective dose amounted to 300 mg/kg.
On the same count and under the same terms, the same measure for `CC1(C)CC12NC(=O)N(NC(=O)c1ccc(F)cc1)C2=O` (stereo not drawn): 100 mg/kg; for `Cc1cccc(C(=O)NN2C(=O)NC3(CC3(C)C)C2=O)c1` (stereo not drawn): 100 mg/kg; for `CC1(C)CC12NC(=O)N(NC(=O)c1ccc(Cl)cc1)C2=O` (stereo not drawn): 100 mg/kg.
The same measure, in the same setting: the same measure for `CC1(C)CC12NC(=O)N(NC(=O)c1ccc([N+](=O)[O-])cc1)C2=O` (stereo not drawn): 300 mg/kg.
As to `COc1ccc(C(=O)NN2C(=O)NC3(CC3(C)C)C2=O)cc1OC` (stereo not drawn), the minimal effective dose was found to be 300 mg/kg.
The same measure, in the same setting: the same measure for `COc1ccc(C(=O)NN2C(=O)NC3(CC3(C)C)C2=O)cc1` (stereo not drawn): 100 mg/kg.

For a further series, the system named is Mus musculus. The experiment in a line: Anticonvulsant activity in ip dosed mouse assessed as inhibition of PTZ-induced clonic seizure after 4 hrs. Type of series: functional.
Settings: not given
The method, boiled down:
(§2)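 Male Kunming mice were dosed ip with the compound suspended in 0.5% methylcellulose at 30, 100 and 300 mg/kg, one to four mice per dose. Pentylenetetrazole in 0.9% saline was given subcutaneously at 0.5 h and 4.0 h. Protection meant no threshold seizure, i.e. no single clonic spasm episode lasting at least 5 s. The minimal dose active in half or more of the mice was recorded.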
`CC1(C)CC12NC(=O)N(NC(=O)c1ccccc1F)C2=O` (stereo not drawn): the result was inactive.
As for `COc1cc(C(=O)NN2C(=O)NC3(CC3(C)C)C2=O)cc(OC)c1OC` (stereo not drawn), the result was inactive.
On the same count and under the same terms, the result for `CC1(C)CC12NC(=O)N(NC(=O)c1ccccc1Cl)C2=O` (stereo not drawn) reads “inactive”; that for `CC1(C)CC12NC(=O)N(NC(=O)c1ccccc1)C2=O` (stereo not drawn), “inactive”; that for `CN(C)c1ccc(C(=O)NN2C(=O)NC3(CC3(C)C)C2=O)cc1` (stereo not drawn), “inactive”.
On to `CC1(C)CC12NC(=O)N(NC(=O)c1ccc(F)cc1)C2=O` (stereo not drawn), for which the result was inactive.
Still for that read-out and setting: the result for `Cc1cccc(C(=O)NN2C(=O)NC3(CC3(C)C)C2=O)c1` (stereo not drawn) reads “inactive”; that for `CC1(C)CC12NC(=O)N(NC(=O)c1ccc(Cl)cc1)C2=O` (stereo not drawn), “inactive”; that for `CC1(C)CC12NC(=O)N(NC(=O)c1ccc([N+](=O)[O-])cc1)C2=O` (stereo not drawn), “inactive”.
Still for that read-out and setting: the result for `COc1ccc(C(=O)NN2C(=O)NC3(CC3(C)C)C2=O)cc1` (stereo not drawn) reads “inactive”.

Staying with this series, now noted: read-out: MED.
With `Cc1ccc(C(=O)NN2C(=O)NC3(CC3(C)C)C2=O)cc1` (stereo not drawn), the minimal effective dose is 300 mg/kg.
Still for that read-out and setting: the result for `CC1(C)CC12NC(=O)N(NC(=O)c1ccc(Br)cc1)C2=O` (stereo not drawn) reads 300 mg/kg; that for `COc1ccc(C(=O)NN2C(=O)NC3(CC3(C)C)C2=O)cc1OC` (stereo not drawn), 300 mg/kg.

For the next series, the system named is Mus musculus. The experiment in a line: Anticonvulsant activity in ip dosed mouse assessed as inhibition of PTZ-induced clonic seizure after 0.5 hrs. Type of series: functional.
Settings: not given
The essentials:
as §2
Turning to `Cc1ccc(C(=O)NN2C(=O)NC3(CC3(C)C)C2=O)cc1` (stereo not drawn), the result was inactive.
Still for that read-out and setting: the result for `CC1(C)CC12NC(=O)N(NC(=O)c1ccccc1F)C2=O` (stereo not drawn) reads “inactive”.
On the same count and under the same terms, the same measure for `CC1(C)CC12NC(=O)N(NC(=O)c1ccc(Br)cc1)C2=O` (stereo not drawn): “inactive”; for `COc1cc(C(=O)NN2C(=O)NC3(CC3(C)C)C2=O)cc(OC)c1OC` (stereo not drawn): “inactive”; for `Cc1cccc(C(=O)NN2C(=O)NC3(CC3(C)C)C2=O)c1` (stereo not drawn): “inactive”.
On the same count and under the same terms, the result for `COc1ccc(C(=O)NN2C(=O)NC3(CC3(C)C)C2=O)cc1OC` (stereo not drawn) reads “inactive”; that for `COc1ccc(C(=O)NN2C(=O)NC3(CC3(C)C)C2=O)cc1` (stereo not drawn), “inactive”.

Staying with this series, now noted: read-out: MED.
In the case of `CC1(C)CC12NC(=O)N(NC(=O)c1ccccc1Cl)C2=O` (stereo not drawn), the minimal effective dose is 300 mg/kg.
Consider `CC1(C)CC12NC(=O)N(NC(=O)c1ccccc1)C2=O` (stereo not drawn), for which the minimal effective dose came out at 300 mg/kg.
As for `CN(C)c1ccc(C(=O)NN2C(=O)NC3(CC3(C)C)C2=O)cc1` (stereo not drawn), the minimal effective dose is 100 mg/kg.
Same read-out and setting: the same measure for `CC1(C)CC12NC(=O)N(NC(=O)c1ccc(F)cc1)C2=O` (stereo not drawn): 300 mg/kg; for `CC1(C)CC12NC(=O)N(NC(=O)c1ccc(Cl)cc1)C2=O` (stereo not drawn): 300 mg/kg; for `CC1(C)CC12NC(=O)N(NC(=O)c1ccc([N+](=O)[O-])cc1)C2=O` (stereo not drawn): 300 mg/kg.

The test system of the next series is Mus musculus. As to the kind of experiment: Neurotoxicity against ip dosed mouse by rotarod test after 4 hrs. Type of series: toxicity, organism-based. The conditions noted are these: in vivo. The essentials:
(§3)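 Mice were trained on a 1-in. knurled rod turning at 6 rpm, then given 30, 100 or 300 mg/kg ip as a suspension in 0.5% methylcellulose. They were tested at 0.5 h and 4.0 h. Neurotoxicity meant failure to keep balance on the rod for at least 1 min in each of four trials. The minimal dose affecting half or more of the mice was recorded.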
In general terms: The rotarod test checks motor coordination on a turning rod.
Compound `Cc1ccc(C(=O)NN2C(=O)NC3(CC3(C)C)C2=O)cc1` (stereo not drawn) returned an MED of 300 mg/kg.
Consider `CC1(C)CC12NC(=O)N(NC(=O)c1ccccc1F)C2=O` (stereo not drawn), for which the MED is 300 mg/kg.
The compound `CC1(C)CC12NC(=O)N(NC(=O)c1ccc(Br)cc1)C2=O` (stereo not drawn) yielded an MED of 300 mg/kg.
On the same count and under the same terms, the result for `COc1cc(C(=O)NN2C(=O)NC3(CC3(C)C)C2=O)cc(OC)c1OC` (stereo not drawn) reads 300 mg/kg; that for `CC1(C)CC12NC(=O)N(NC(=O)c1ccccc1Cl)C2=O` (stereo not drawn), 300 mg/kg.
On to `CC1(C)CC12NC(=O)N(NC(=O)c1ccccc1)C2=O` (stereo not drawn), for which the Activity result is recorded as “Not Active”.
Still for that read-out and setting: the same measure for `CN(C)c1ccc(C(=O)NN2C(=O)NC3(CC3(C)C)C2=O)cc1` (stereo not drawn): “Not Active”.
`CC1(C)CC12NC(=O)N(NC(=O)c1ccc(F)cc1)C2=O` (stereo not drawn): the MED was determined as 300 mg/kg.
`Cc1cccc(C(=O)NN2C(=O)NC3(CC3(C)C)C2=O)c1` (stereo not drawn): the Activity entry is “Not Active”.
`CC1(C)CC12NC(=O)N(NC(=O)c1ccc(Cl)cc1)C2=O` (stereo not drawn): the Activity entry is “Not Active”.
For the compound `CC1(C)CC12NC(=O)N(NC(=O)c1ccc([N+](=O)[O-])cc1)C2=O` (stereo not drawn), the Activity result is “Not Active”.
Regarding `COc1ccc(C(=O)NN2C(=O)NC3(CC3(C)C)C2=O)cc1OC` (stereo not drawn), the MED amounted to 300 mg/kg.
The same measure, in the same setting: the same measure for `COc1ccc(C(=O)NN2C(=O)NC3(CC3(C)C)C2=O)cc1` (stereo not drawn): 300 mg/kg.

Another series deals with Mus musculus. As to the kind of experiment: Neurotoxicity against ip dosed mouse by rotarod test after 0.5 hrs. The class given is toxicity, organism-based. The conditions noted are these: in vivo. The essentials: as §3
With `Cc1ccc(C(=O)NN2C(=O)NC3(CC3(C)C)C2=O)cc1` (stereo not drawn), the Activity entry was “Not Active”.
As to `CC1(C)CC12NC(=O)N(NC(=O)c1ccccc1F)C2=O` (stereo not drawn), the Activity entry is reported as “Not Active”.
Compound `CC1(C)CC12NC(=O)N(NC(=O)c1ccc(Br)cc1)C2=O` (stereo not drawn) gave an MED of 300 mg/kg.
In turn, `COc1cc(C(=O)NN2C(=O)NC3(CC3(C)C)C2=O)cc(OC)c1OC` (stereo not drawn) had an MED of 100 mg/kg.
On to `CC1(C)CC12NC(=O)N(NC(=O)c1ccccc1Cl)C2=O` (stereo not drawn), for which the Activity entry is “Not Active”.
`CC1(C)CC12NC(=O)N(NC(=O)c1ccccc1)C2=O` (stereo not drawn): the MED stood at 300 mg/kg.
With `CN(C)c1ccc(C(=O)NN2C(=O)NC3(CC3(C)C)C2=O)cc1` (stereo not drawn), the Activity result is “Not Active”.
Same read-out and setting: the same measure for `CC1(C)CC12NC(=O)N(NC(=O)c1ccc(F)cc1)C2=O` (stereo not drawn): “Not Active”; for `Cc1cccc(C(=O)NN2C(=O)NC3(CC3(C)C)C2=O)c1` (stereo not drawn): “Not Active”.
Same read-out and setting: the result for `CC1(C)CC12NC(=O)N(NC(=O)c1ccc(Cl)cc1)C2=O` (stereo not drawn) reads “Not Active”; that for `CC1(C)CC12NC(=O)N(NC(=O)c1ccc([N+](=O)[O-])cc1)C2=O` (stereo not drawn), “Not Active”.
As for `COc1ccc(C(=O)NN2C(=O)NC3(CC3(C)C)C2=O)cc1OC` (stereo not drawn), the Activity result is on record as “Not Active”.
For `COc1ccc(C(=O)NN2C(=O)NC3(CC3(C)C)C2=O)cc1` (stereo not drawn), the Activity entry is “Not Active”.

The next series has as its system Mus musculus. The experiment in a line: Anticonvulsant activity in ip dosed mouse assessed as inhibition of maximum electric shock-induced hind limb tonic extension after 4 hrs. Type of series: functional. The conditions noted are these: Hindlimb. The essentials:
as §1
With `Cc1ccc(C(=O)NN2C(=O)NC3(CC3(C)C)C2=O)cc1` (stereo not drawn), the result was inactive.
`CC1(C)CC12NC(=O)N(NC(=O)c1ccccc1F)C2=O` (stereo not drawn): the result was inactive.
Turning to `COc1cc(C(=O)NN2C(=O)NC3(CC3(C)C)C2=O)cc(OC)c1OC` (stereo not drawn), the outcome was inactive.
Regarding `CC1(C)CC12NC(=O)N(NC(=O)c1ccccc1Cl)C2=O` (stereo not drawn), the result was inactive.
`CC1(C)CC12NC(=O)N(NC(=O)c1ccccc1)C2=O` (stereo not drawn): the outcome was inactive.
As to `Cc1cccc(C(=O)NN2C(=O)NC3(CC3(C)C)C2=O)c1` (stereo not drawn), the result was inactive.
For the compound `COc1ccc(C(=O)NN2C(=O)NC3(CC3(C)C)C2=O)cc1` (stereo not drawn), the result was inactive.

Still in this series, the particulars now being: Hindlimb, read-out: MED.
For `CC1(C)CC12NC(=O)N(NC(=O)c1ccc(Br)cc1)C2=O` (stereo not drawn), the minimal effective dose was 300 mg/kg.
As for `CN(C)c1ccc(C(=O)NN2C(=O)NC3(CC3(C)C)C2=O)cc1` (stereo not drawn), the minimal effective dose was 300 mg/kg.
On the same count and under the same terms, the same measure for `CC1(C)CC12NC(=O)N(NC(=O)c1ccc(F)cc1)C2=O` (stereo not drawn): 300 mg/kg; for `CC1(C)CC12NC(=O)N(NC(=O)c1ccc(Cl)cc1)C2=O` (stereo not drawn): 300 mg/kg; for `CC1(C)CC12NC(=O)N(NC(=O)c1ccc([N+](=O)[O-])cc1)C2=O` (stereo not drawn): 300 mg/kg.
As to `COc1ccc(C(=O)NN2C(=O)NC3(CC3(C)C)C2=O)cc1OC` (stereo not drawn), the minimal effective dose is 300 mg/kg.

The record behind these values is ChEMBL document CHEMBL1629500, “Synthesis and anticonvulsant activity of N-3-arylamide substituted 5,5-cyclopropanespirohydantoin derivatives” (Eur J Med Chem, 2010).
